Source: PubChem BioAssay (The Scripps Research Institute Molecular Screening Center)
A selection: hits, their analogues and other compounds. The true share with any hit is near 1.8%.
M4 PAM – potentiates acetylcholine response at human M4 receptor | CHO-K1 hM4/Gqi5, Fluo-8 calcium fluorescence, ACh EC20; 0% = ACh EC20, 100% = maximal ACh | AID 624126 | activation, % at 3 µM | P08173 | 360,000 compounds, 0.4% hits;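 active means activation above its plate's cutoff, the mean activation of sample wells plus 3 SD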
M5 ag – CHRM5 agonism in calcium assay; activation, % at 3 µM; CHO-K1 hM5 cells, Fluo-8 calcium fluorescence; 0% DMSO wells, 100% maximal acetylcholine response; 360,000 compounds, 0.19% hits;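 active means activation above the run's mean over test compounds plus 3 SD, cut at about 23% in these data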;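 further: signal is peak over basal fluorescence ratio across the kinetic read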
Target sequence (P08912 whole entry, looked up): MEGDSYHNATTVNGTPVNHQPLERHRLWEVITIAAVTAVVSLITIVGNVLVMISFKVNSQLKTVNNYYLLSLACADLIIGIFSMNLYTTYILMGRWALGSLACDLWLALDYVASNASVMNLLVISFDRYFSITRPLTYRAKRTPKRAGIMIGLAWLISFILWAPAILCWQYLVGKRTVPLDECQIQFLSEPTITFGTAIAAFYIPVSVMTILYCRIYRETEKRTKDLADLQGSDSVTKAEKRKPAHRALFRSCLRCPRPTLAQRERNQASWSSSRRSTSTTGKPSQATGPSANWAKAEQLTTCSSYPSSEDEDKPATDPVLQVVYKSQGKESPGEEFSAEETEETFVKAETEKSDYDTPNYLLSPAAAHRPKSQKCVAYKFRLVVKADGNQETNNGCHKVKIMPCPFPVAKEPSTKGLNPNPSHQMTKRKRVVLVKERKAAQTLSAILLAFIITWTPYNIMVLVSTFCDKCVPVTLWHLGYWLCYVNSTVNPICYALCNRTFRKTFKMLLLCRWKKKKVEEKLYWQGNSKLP
CHRM4 antagonist – CHRM4 antagonism in calcium assay | P08173 | CHO-hM4 cells, ACh EC80, Fluo-8 calcium fluorescence | inhibition, % at 3 µM | 360,000 compounds, 0.73% hits;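 active means inhibition above its plate's cutoff, the mean inhibition of sample wells plus 3 SD, cut at about 27% in these data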;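 further: 0% = acetylcholine EC80 with DMSO and 100% = DMSO without agonist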
M5 PAM – CHRM5 positive allosteric modulation. P08912. CHO-K1 hM5, Fluo-8 calcium, ACh EC20 PAM; 0% = ACh EC20, 100% = ACh EC100. activation, % at 3 µM. 360,000 compounds, 0.3% hits. AID 624038;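 active means activation above the run cutoff, the mean activation of all test compounds plus 3 SD, cut at about 18% in these data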
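Replicates: One well per compound, no replicates | System: Human M5 receptor in CHO-K1 cells | Benchmarks: Low control EC20 acetylcholine (0%), high control EC100 acetylcholine (100%) | Probe or stimulus: Acetylcholine, EC20 level | Times: Fluo-8 loading 80 min at 37 °C plus 30 min room temperature | Signal: Intracellular calcium via Fluo-8 fluorescence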
CHRM5 antagonist – CHRM5 antagonism in calcium assay | AID 624040 | 360,000 compounds, 0.59% hits | inhibition, % at 3 µM | CHO-hM5 cells, Fluo-8 calcium fluorescence, ACh EC80 | P08912;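 active means inhibition above a per-plate cutoff, the mean of that plate's test compounds plus 3 SD, cut at about 27% in these data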;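 further: 0% = acetylcholine EC80 with DMSO and 100% = DMSO without agonist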
CHRM4 agonist – CHRM4 agonism in calcium assay; P08173; CHO-K1 hM4/Gqi5, Fluo-8 calcium fluorescence; vehicle 0%, full acetylcholine response 100%; activation, % at 3 µM; 360,000 compounds, 0.14% hits;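 active means activation above the run mean over all test wells plus 3 SD, cut at about 32% in these data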;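 further: peak over basal fluorescence ratio per well then scaled between controls; 0% = DMSO wells and 100% = acetylcholine at EC100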
An asterisk follows results filed as active.

SMILES | M4 PAM | M5 ag | CHRM4 antagonist | M5 PAM | CHRM5 antagonist | CHRM4 agonist
CNC(=O)c1cc(C(=O)c2ccc(C(F)(F)F)cc2)c[nH]1 | -16 | 2 | 43* | -6 | 5 | 4
O=C(NC1CCCC1)C(c1ccccc1)n1c(-c2cccc3ccccc23)nc2ccccc21 (stereo not given) | -15 | -4 | 74* | -18 | -1 | -1
CN1C(=O)/C(=C/c2ccccc2OCc2cccc(F)c2)N(C)C1=S | -23 | -5 | 65* | -18 | 45* | -1
CCc1ccc2cc3c(cc2n1)C(=O)c1ccccc1-3 | -2 | -2 | -18 | 3 | -3 | 8
O=C(NCC(=O)N(c1ccc(F)cc1)C(C(=O)NC1CCCC1)c1cccnc1)c1ccco1 (stereo not given) | -4 | -2 | -12 | 1 | 12 | -1
Cc1cccc(OC(=O)C2C(c3ccccc3)C(C(=O)O)C2c2ccccc2)c1 (stereo not given) | 31* | 2 | 21 | -5 | -2 | 2
CCOc1ccc(/C=N/NC(=O)c2nnn(-c3nonc3N)c2-c2cccs2)cc1 | -2 | 33* | 3 | 6 | 7 | 33*
COc1ccccc1Oc1ccc2c(c1)C(=O)N(c1cccc3ncccc13)C2=O | -12 | 10 | 21 | -20 | 39* | 12
O=C(Cn1ncn2c(cc3sccc32)c1=O)NC1CCCC1 | -5 | -5 | 4 | 2 | -6 | 0
O=C(COC(=O)COc1ccc(Cl)cc1Br)NC1CCCC1 | 7 | -1 | -8 | 1 | 3 | 2
CCNc1nc(NC(C)C)nc(NS(=O)(=O)c2ccc(N)cc2)n1 | 30* | 3 | -17 | 0 | 3 | 1
Cc1nnc(NC(=O)c2sc3nc(-c4cccs4)cc(C(F)(F)F)c3c2N)s1 | -12 | 12 | 7 | -7 | 15 | 34*
O=[N+]([O-])c1ccc(COP(=O)(O)OCc2ccc([N+](=O)[O-])cc2)cc1 | 2 | -1 | 5 | 5 | -12 | 1
O=C(Nc1ccc([N+](=O)[O-])cc1)Nc1ccc(Cl)cc1F | -6 | 1 | 3 | -18 | 41* | 15
CCSc1nnc(SCC(=O)c2c(N)n(C)c(=O)n(C)c2=O)s1 | 14 | 4 | 3 | -2 | 3 | 2
CCNC(=S)NC1CC2CCC(C1)N2Cc1ccccc1 (stereo not given) | -7 | -6 | 5 | -8 | 11 | 0
CC1(C(=O)NCC2CCCCC2)CCN1C(=O)Cc1ccc(-c2ccccc2)cc1 (stereo not given) | -8 | 2 | 5 | -7 | 1 | 9
Cc1ccc(Oc2ncccc2CO)cc1 | 26* | 0 | -4 | 6 | -15 | 2
Cc1nc2ccccc2nc(C)c1=NOCc1cccc(F)c1 | 0 | 0 | -4 | 5 | 10 | 1
O=S(=O)(c1ccc(N2CCCCCC2)nc1)N1CCCC1 | -17 | -11 | 29* | -16 | -5 | 0
Cc1ccc(S(=O)(=O)N2CCCC(C(=O)N3CCN(c4ccccc4)CC3)C2)cc1 (stereo not given) | -5 | -6 | -11 | -12 | 29* | 11
Cc1ccc(NC(=O)C2C3C=CC4(O3)C2C(=O)N(CCCN2CCCC(C)C2)C4C(=O)NC2CCCCC2)cc1 (stereo not given) | -2 | -3 | 6 | 3 | 9 | -2
COc1ccc(C)cc1NC(=O)CN1C(=O)COc2ccc(C)cc21 | 4 | 5 | -11 | 22* | -14 | 1
COc1ccc(/C(O)=C2\C(=O)C(=O)N(c3cc(C)on3)C2c2ccc(OC)c(OC)c2)cc1OC (stereo not given) | 1 | -3 | 2 | 0 | 2 | 0
O=C(CCSc1ccccn1)c1ccccc1 | -1 | -11 | 8 | -16 | 28* | 1
C(=C\c1ccccc1)/CN1CCN(C(c2ccccc2)c2nnnn2C2CCCC2)CC1 (stereo not given) | -14 | -8 | 14 | -22 | 44* | 4
COc1ccc(-n2nnc3c(=O)n(CC(=O)N4CCCc5ccccc54)cnc32)cc1 | -2 | 0 | 1 | -3 | 2 | 0
